From ChEMBL document CHEMBL1127665, “Synthesis and antibacterial activity of new quinolones containing a 7-[3-(1-amino-1-methylethyl)-1-pyrrolidinyl] moiety. Gram-positive agents with excellent oral activity and low side-effect potential” (J Med Chem, 1994)
Converted amounts (≈) assume the structure as drawn.

Assays:
Mus musculus [1] = test: In vivo antibacterial activity against Streptococcus pyogenes after following oral administration; type: functional; details: read-out: PD50
Summary of the method: (§1)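 Acute lethal systemic infection in female Charles River CD-1 mice. Compound given orally or subcutaneously. Potency expressed as median protective dose (PD50, mg/kg), the dose preventing death in 50% of animals.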

Enterococcus faecalis = test: Minimum inhibitory concentration against Streptococcus faecalis MGH-2; type: functional
Summary of the method: (§2)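 Tested by microtitration against a panel of 10 Gram-positive and Gram-negative organisms. MIC is reported in μg/mL.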

Staphylococcus aureus [2] = test: Minimum inhibitory concentration against Staphylococcus aureus H 228; type: functional; summary of the method: as §2
Escherichia coli = test: Minimum inhibitory concentration against Escherichia coli Vogel; type: functional; summary of the method: as §2
Mus musculus [3] = test: In vivo antibacterial activity against Escherichia coli after following oral administration; type: functional; details: read-out: PD50; summary of the method: as §1
Mus musculus [4] = test: In vivo antibacterial activity against Escherichia coli after following subcutaneous administration; type: functional; details: sc, read-out: PD50; summary of the method: as §1
Staphylococcus aureus [5] = test: Minimum inhibitory concentration against Staphylococcus aureus UC-76; type: functional; summary of the method: as §2
Mus musculus [6] = test: In vivo antibacterial activity against Streptococcus pyogenes after following subcutaneous administration; type: functional; details: sc, read-out: PD50; summary of the method: as §1
Klebsiella pneumoniae = test: Minimum inhibitory concentration against Klebsiella pneumoniae MGH-2; type: functional; summary of the method: as §2
Pseudomonas aeruginosa = test: Minimum inhibitory concentration against U1-18 cell line from Pseudomonas aeruginosa; type: functional; summary of the method: as §2
Enterobacter cloacae = test: Minimum inhibitory concentration against Enterobacter cloacae MA 2646; type: functional
Providencia rettgeri = test: Minimum inhibitory concentration against M1771 strain of Providencia rettgeri; type: functional; summary of the method: as §2
Streptococcus pneumoniae = test: Minimum inhibitory concentration tested against Streptococcus pneumoniae SV-1; type: functional; summary of the method: as §2
Streptococcus pyogenes = test: Minimum inhibitory concentration against Streptococcus pyogenes C203; type: functional; summary of the method: as §2
V79 = test: Clonogenic cytotoxicity against Hamster V-79 cells; type: cell-based; details: Cricetulus griseus
[7] = The no effect dose (NED) for phototoxicity in mouse; type: organism-based; details: in vivo, read-out: NED
Summary of the method: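 Female CD-1 mice were depilated and dosed orally, with five animals per dose plus controls. After each dose the mice were exposed to UVA for 3 h. This was repeated daily for 4 days. Any redness or erythema relative to control was scored positive. The value is the highest dose producing no effect, in mg/kg.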

| Compound | ED50 (Mus musculus [1]) [mg/kg] | MIC (Enterococcus faecalis) [µg/mL] | MIC (Staphylococcus aureus [2]) [µg/mL] | MIC (Escherichia coli) [µg/mL] | ED50 (Mus musculus [3]) [mg/kg] | ED50 (Mus musculus [4]) [mg/kg] | MIC (Staphylococcus aureus [5]) [µg/mL] | ED50 (Mus musculus [6]) [mg/kg] | MIC (Klebsiella pneumoniae) [µg/mL] | MIC (Pseudomonas aeruginosa) [µg/mL] | MIC (Enterobacter cloacae) [µg/mL] | MIC (Providencia rettgeri) [µg/mL] | MIC (Streptococcus pneumoniae) [µg/mL] | MIC (Streptococcus pyogenes) [µg/mL] | IC50 (V79) [µg/mL] | NOAEL [7] [mg/kg] |
| --- | --- | --- | --- | --- | --- | --- | --- | --- | --- | --- | --- | --- | --- | --- | --- | --- |
| COc1c(N2CC[C@@H](C(C)(C)N)C2)c(F)cc2c(=O)c(C(=O)O)cn(C3CC3)c12.Cl | 2 | 0.013 | 0.013 | 0.1 | 26 | 3 | 0.003 | 0.6 | 0.2 | 1.6 | 0.1 | 0.4 | 0.003 | 0.003 | 18 |  |
| CC(C)(N)[C@@H]1CCN(c2cc3c(cc2F)c(=O)c(C(=O)O)cn3C2CC2)C1.Cl | 20 | 0.025 | 0.05 | 0.05 | 18 | 2 | 0.006 | 1 | 0.1 | 0.8 | 0.05 | 0.2 | 0.003 | 0.003 | 190 |  |
| CC(C)(N)[C@H]1CCN(c2cc3c(cc2F)c(=O)c(C(=O)O)cn3C2CC2)C1.Cl | > 100 | 0.4 | 0.4 | 0.4 |  |  | 0.1 | 13 | 0.8 | 3.1 | 0.4 | 1.6 | 0.2 | 0.2 |  |  |
| CC(C)(N)[C@H]1CCN(c2nc3c(cc2F)c(=O)c(C(=O)O)cn3-c2ccc(F)cc2F)C1.Cl |  | 0.4 | 0.4 | 0.4 |  |  | 0.1 |  | 0.8 | 3.1 | 0.4 | 1.6 | 0.4 | 0.4 |  |  |
| COc1c(N2CC[C@H](C(C)(C)N)C2)c(F)cc2c(=O)c(C(=O)O)cn(C3CC3)c12.Cl | 29 | 0.05 | 0.05 | 0.2 |  |  | 0.013 | 3 | 0.4 | 3.1 | 0.2 | 0.8 | 0.025 | 0.025 | > 500 |  |
| CC(C)(N)[C@H]1CCN(c2c(F)cc3c(=O)c(C(=O)O)cn(C4CC4)c3c2Cl)C1.Cl | 13 | 0.05 | 0.025 | 0.1 | 27 | 4 | 0.013 | 4 | 0.2 | 1.6 | 0.1 | 0.4 | 0.013 | 0.025 |  |  |
| CC(C)(N)[C@H]1CCN(c2nc3c(cc2F)c(=O)c(C(=O)O)cn3C2CC2)C1.Cl | 32 | 0.1 | 0.1 | 0.2 | 10 | 3 | 0.025 | 6 | 0.4 | 3.1 | 0.2 | 0.8 | 0.05 | 0.1 |  | 55 |
| NCC1CCN(c2nc3c(cc2F)c(=O)c(C(=O)O)cn3-c2ccc(F)cc2F)C1 (stereo not drawn) |  | 0.025 (≈ 0.0598 µM) | 0.05 (≈ 0.12 µM) | 0.05 (≈ 0.12 µM) |  |  | 0.013 (≈ 0.0311 µM) |  | 0.1 (≈ 0.239 µM) | 0.4 (≈ 0.956 µM) | 0.05 (≈ 0.12 µM) | 0.2 (≈ 0.478 µM) | 0.025 (≈ 0.0598 µM) | 0.025 (≈ 0.0598 µM) |  |  |
| C[C@@H](N)C1CCN(c2nc3c(cc2F)c(=O)c(C(=O)O)cn3C2CC2)C1 (stereo partly drawn) | 3 | 0.013 (≈ 0.0361 µM) | 0.025 (≈ 0.0694 µM) | 0.025 (≈ 0.0694 µM) | 2 | 0.4 | 0.003 (≈ 0.00832 µM) | 1 | 0.05 (≈ 0.139 µM) | 0.4 (≈ 1.11 µM) | 0.05 (≈ 0.139 µM) | 0.1 (≈ 0.277 µM) | 0.003 (≈ 0.00832 µM) | 0.013 (≈ 0.0361 µM) | 33 (≈ 91.6 µM) | 30 |
| O=C(O)c1cn(C2CC2)c2cc(N3CCNCC3)c(F)cc2c1=O [CIPROFLOXACIN] | 180 | 0.8 (≈ 2.41 µM) | 3.1 (≈ 9.36 µM) |  | 1 | 0.3 | 0.2 (≈ 0.604 µM) | 19 | 0.05 (≈ 0.151 µM) | 0.4 (≈ 1.21 µM) |  | 0.1 (≈ 0.302 µM) | 1.6 (≈ 4.83 µM) | 0.8 (≈ 2.41 µM) |  | > 100 |
